The values below come from paper PMC3396390 (International Journal of Nanomedicine, 2012).

A short description of series [1]: Brain distribution of DOX after iv injection. The settings on record: ICR mice, iv 2.5 mg DOX/kg. Type of series: in vivo.
Series [2] can be described thus: Saturated solubility of DOX in PBS. Type of series: physicochemical. The settings on record: phosphate-buffered saline (PBS), pH 7.2, aqueous buffer.
Series [3] is described as follows: In vivo imaging of DiR-loaded micelles. The settings on record: nude mice, free dye (not shown). In outline: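 DiR physically entrapped in CS-SA micelles. Anesthetized nude mice were dosed via tail vein at 25 mg CS-SA/kg. Whole-body fluorescence was imaged at set time points after injection. The brain was excised 0.5 h post-injection for ex vivo fluorescence imaging, with a blank brain as negative control.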

One may read the solubility as how much of the substance goes into solution per volume. A high value points to much dissolved substance.

Values after ≈ are worked out from the molar mass of the structure shown. “Also recorded” adds a separate entry of the source.

As for `COc1cccc2c1C(=O)c1c(O)c3c(c(O)c1C2=O)C[C@@](O)(C(=O)CO)C[C@@H]3O[C@H]1C[C@H](N)[C@H](O)[C@H](C)O1.Cl` [DOX · HCl, DOX hydrochloride], the “drug detection in brain” value in series [1] is listed as “not detected in brain; also recorded: no drug signal was detected in brain”.
As to `COc1cccc2c1C(=O)c1c(O)c3c(c(O)c1C2=O)C[C@@](O)(C(=O)CO)C[C@@H]3O[C@H]1C[C@H](N)[C@H](O)[C@H](C)O1` [DOX, Doxorubicin], the solubility in series [2] was 76 µg/mL (≈ 140 µM).
For `CCCCCCCCCCCCCCCCCCN1/C(=C/C=C/C=C/C=C/C2=[N+](CCCCCCCCCCCCCCCCCC)c3ccccc3C2(C)C)C(C)(C)c2ccccc21.[I-]` [DiR], the fluorescence in brain result in series [3] is recorded as “fluorescence was not seen in brain”.
